Test results reported in article PMC10570129 (iScience, 2023).
Read-outs that look alike come from different tables or passages of the source.

What was measured:
[1] = molecular target: PahS; assay: SPR, PAHs injected over PahS sensor chip; type: binding, Cycloclasticus sp. P1; conditions: read-out: KD of PahS for PAH, 20°C
Procedure, shortened: (§1)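 Biacore T200 SPR. The PahS protein, at 30 μg/mL in 10 mM sodium acetate (pH 5.5), was covalently immobilised on an L1 chip by primary amine coupling. Each PAH was diluted to 50 μM in PBS running buffer containing 5% DMSO. It was injected for 120 s at 30 μL/min. PAH-free running buffer served as the negative control.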

[2] = molecular target: PahP; assay: SPR, PAHs injected over PahP sensor chip; type: binding, Cycloclasticus sp. P1; conditions: read-out: KD of PahP for PAH
[3] = molecular target: mutated PahS (Leu370‒Ala370, Leu444‒Ala444, Ala452‒Gly452); assay: SPR, PAHs on site-mutated PahS; type: binding, Cycloclasticus sp. P1; conditions: range over three mutated proteins and five PAHs
Procedure, shortened: as §1

[4] = molecular target: mutated PahP (Tyr42‒Gly42, Leu135‒Ala135, Tyr-215‒Ala215, Leu-254‒Ala254); assay: SPR, PAHs on site-mutated PahP; type: binding, Cycloclasticus sp. P1; conditions: range over mutated PahP and five PAHs
Procedure, shortened: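 Biacore T200 SPR. PahP protein was diluted in 10 mM sodium acetate (pH 5.5) and amine-coupled to a CM5 chip. PAHs were diluted to 50 μM in PBS running buffer with 5% DMSO. They were injected over the PahP surface for 120 s at 30 μL/min. Running buffer without PAH was the negative control.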

[5] = test system: PahP binding to PahS; assay: SPR, PahP bound to PAH in advance, injected over PahS sensor chip; parameters: species or system Cycloclasticus sp. P1; conditions: PahP binds PAH first
[6] = molecular target: PahP and PahR of the PahK-PahP and PahK-PahR reporter cells; assay: FRET or BRET
[7] = molecular target: PahP-YFP (Cycloclasticus sp. P1); assay: FRET or BRET
[8] = molecular target: PahP (Cycloclasticus sp. P1); assay: SPR
[9] = molecular target: PahR (Cycloclasticus sp. P1); assay: SPR
[10] = molecular target: PahP (Cycloclasticus sp. P1); assay: SPR; remark: listed apart in the source
[11] = molecular target: PahP (Cycloclasticus sp. P1); assay: SPR; remark: listed apart in the source
[12] = molecular target: PahK (Cycloclasticus sp. P1); assay: SPR

Row | Molecule | Kd [1] | Kd [2] | KD of the mutated PahS proteins with PAHs [3] | KD of site-mutated PahP with PAHs [4] | further results
1 | c1cc2ccc3cccc4ccc(c1)c2c34 [pyrene] | 21.1 nM | 14.4 nM | 10^−3 to 10^−4 M | 10^−3 to 10^−4 M | binding affinity of PahP with PahS compared to that without PAH [5]: lowered
2 | CFP-PahK (natural protein) |  |  |  |  | FRET efficiency [6]: 16.7 to 21.4%
3 | CFP-PahS (natural protein) |  |  |  |  | FRET efficiency [7]: 19.7%
4 | PahK (natural protein) |  |  |  |  | Kd [8]: 9.8 nM; Kd [9]: 18.9 nM
5 | PahS (natural protein) |  |  |  |  | Kd [10]: 2.12 nM; Kd [11]: 2.97 nM; Kd [12]: 174000 nM; Kd [8]: 92 nM; Kd [9]: 119000 nM

More lines, main results first:

Row | Kd [1] | Kd [2] | KD of the mutated PahS proteins with PAHs [3] | KD of site-mutated PahP with PAHs [4] | Molecule | further results
6 | 21.7 nM | 41 nM | 10^−3 to 10^−4 M | 10^−3 to 10^−4 M | c1ccc2cc3ccccc3cc2c1 [anthracene] | 
7 | 179 nM | 17.4 nM | 10^−3 to 10^−4 M | 10^−3 to 10^−4 M | c1ccc2c(c1)Cc1ccccc1-2 [fluorene] | 
8 | 14.6 nM | 5.3 nM | 10^−3 to 10^−4 M | 10^−3 to 10^−4 M | c1ccc2ccccc2c1 [naphthalene] | 
9 | 21.4 nM | 19.6 nM | 10^−3 to 10^−4 M | 10^−3 to 10^−4 M | c1ccc2c(c1)ccc1ccccc12 [phenanthrene] | binding affinity of PahP with PahS compared to that without PAH [5]: lowered
